Here are results for 16 compounds from ChEMBL document CHEMBL1773010, “Cytotoxic and apoptosis-inducing activities of limonoids from the seeds of Azadirachta indica (neem)” (J Nat Prod, 2011).

In test [1] the test system is HL-60. The test is described as follows: Induction of apoptosis in human HL60 cells assessed as late apoptotic cells at 30 uM after 24 hrs using annexin-V FITC and PI staining by flow cytometry. It is filed as functional. The procedure, abridged:
(§1)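 HL60 cells (1 × 10^5) exposed to 30 μM final compound for 8 or 24 h. Cells were washed in annexin-binding buffer, stained with annexin V-FITC and PI for 10 min, and analyzed by flow cytometry (FL1 and FL2). Quadrants: early apoptotic annexin+/PI−, late apoptotic double positive, necrotic annexin−/PI+. Values are means of three experiments.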

Test [2] deals with HL-60. The test is described as follows: Induction of apoptosis in human HL60 cells assessed as decrease in procaspase-9 level at 30 uM after 24 hrs by Western blot analysis. The format is functional, cell-based. The method, boiled down:
(§2)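 HL60 cells (4 × 10^5) exposed to 30 μM final compound for 8 and 24 h, then lysed. Total protein was run on 15% SDS-PAGE and transferred to PVDF. Membranes were probed overnight at 4 °C with antibodies to caspase-3, cleaved caspase-3, caspase-8 and caspase-9, with β-actin as loading control.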

For test [3], the system named is HL-60. Description: Induction of apoptosis in human HL60 cells assessed as increase in cleaved caspase-8 level at 30 uM after 24 hrs by Western blot analysis. It is filed as functional, cell-based. The procedure, abridged: as §2
Test [4] has as its system HL-60. Description: Induction of apoptosis in human HL60 cells assessed as decrease in procaspase-3 level at 30 uM after 24 hrs by Western blot analysis. The format is functional, cell-based. The procedure, abridged:
as §2

The nature of test [5]: Cytotoxicity against human AZ-521 cells assessed as cell viability after 48 hrs by MTT assay. It is filed as functional, cell-based. As to conditions: AZ-521, 48 h. The method, boiled down:
(§3)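 Cells seeded at 3 × 10^3 per well and exposed to compounds from 1 × 10^-4 to 1 × 10^-6 M for 48 h. MTT was then added for 3 h, formazan dissolved in 0.04 M HCl in 2-propanol, and absorbance read at 570 nm against 630 nm. IC50 is the concentration giving 50% growth inhibition, from triplicate assays.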

Test [6] concerns A549. Description: Cytotoxicity against human A549 cells assessed as cell viability after 48 hrs by MTT assay. It is filed as functional, cell-based. Conditions: A549, 48 h. The method, boiled down: as §3
The test system of test [7] is HL-60. The test is described as follows: Cytotoxicity against human HL60 cells assessed as cell viability after 48 hrs by MTT assay. As to conditions: HL-60, 48 h. It is filed as functional, cell-based. The method, boiled down:
as §3

The test system of test [8] is SK-BR-3. Description: Cytotoxicity against human SK-BR-3 cells assessed as cell viability after 48 hrs by MTT assay. The format is functional, cell-based. As to conditions: SK-BR-3, 48 h. The method, boiled down:
as §3

The nature of test [9]: Cytotoxicity against human CRL1579 cells assessed as cell viability after 48 hrs by MTT assay. It is filed as functional, cell-based. The method, boiled down: as §3
Test [10] in a line: Cytotoxicity against human RPMI 1788 cells assessed as cell viability after 48 hrs by MTT assay. Conditions: RPMI-1788, 48 h. It is filed as cell-based. The method, boiled down: as §3
In test [11] the test system is HL-60. Description: Induction of apoptosis in human HL60 cells assessed as decrease in procaspase-8 level at 30 uM after 24 hrs by Western blot analysis. The format is functional, cell-based. The method, boiled down: as §2
For test [12], the system named is HL-60. The test is described as follows: Induction of apoptosis in human HL60 cells assessed as viable cells at 30 uM after 24 hrs using annexin-V FITC and PI staining by flow cytometry. The format is functional. Conditions: HL-60, 24 h, read-out: Activity. The procedure, abridged: as §1
The subject of test [13] is HL-60. Description: Induction of apoptosis in human HL60 cells assessed as non-viable cells at 30 uM after 24 hrs using annexin-V FITC and PI staining by flow cytometry. It is filed as functional. The method, boiled down: as §1
In test [14] the test system is HL-60. The test is described as follows: Induction of apoptosis in human HL60 cells assessed as early apoptotic cells at 30 uM after 24 hrs using annexin-V FITC and PI staining by flow cytometry. It is filed as functional. The procedure, abridged:
as §1

The subject of test [15] is HL-60. Description: Induction of apoptosis in human HL60 cells assessed as viable cells at 30 uM after 8 hrs using annexin-V FITC and PI staining by flow cytometry. It is filed as functional. Conditions: HL-60, 8 h, read-out: Activity. The method, boiled down: as §1
Test [16] has as its system HL-60. The test is described as follows: Induction of apoptosis in human HL60 cells assessed as non-viable cells at 30 uM after 8 hrs using annexin-V FITC and PI staining by flow cytometry. It is filed as functional. The method, boiled down:
as §1

In test [17] the test system is HL-60. Description: Induction of apoptosis in human HL60 cells assessed as late apoptotic cells at 30 uM after 8 hrs using annexin-V FITC and PI staining by flow cytometry. The format is functional. The method, boiled down:
as §1

For test [18], the system named is HL-60. Description: Selectivity index, ratio of IC50 for human RPMI 1788 cells to IC50 for human HL60 cells. It is filed as functional.
Test [19] has as its system HL-60. Description: Induction of apoptosis in human HL60 cells assessed as early apoptotic cells at 30 uM after 8 hrs using annexin-V FITC and PI staining by flow cytometry. It is filed as functional. The method, boiled down: as §1
Test [20] deals with HL-60. The test is described as follows: Induction of apoptosis in human HL60 cells assessed as increase in cleaved caspase-9 level at 30 uM after 24 hrs by Western blot analysis. The format is functional, cell-based. The procedure, abridged:
as §2

Test [21] deals with HL-60. Description: Induction of apoptosis in human HL60 cells assessed as increase in cleaved caspase-3 level at 30 uM after 24 hrs by Western blot analysis. The format is functional, cell-based. The procedure, abridged: as §2

Structures are written as SMILES. Active and inactive are the calls of the source. The calls are words filed in the database; no cut-off is given here.

Turning to `CC1(C)C(=O)C=C[C@]2(C)[C@H]3CC[C@@]4(C)[C@H](c5ccoc5)C(=O)[C@H]5O[C@]54[C@]3(C)[C@H](OC(=O)c3ccccc3)C[C@@H]12`, the Activity in test [1] was 15.5%; in [13] it was 4.5%; in test [14], 51.8%; in test [16], 1.4%; in [17], 3%; in test [19], 38.7%. The result in [2], in test [3], in test [4], in [11], in [20] and in [21] was Active. The concentration for half-maximal inhibition (IC50) is 8.4 µM in test [5]; more than 20 µM in [6]; 3.1 µM in test [7]; more than 20 µM in test [8]; more than 20 µM in test [9]; 16.1 µM in [10]. Further, the results for the viability at 30 µM in [12] and in test [15] were 28.2% and 56.9%, respectively. For the same compound, in [18], the “Ratio IC50” value came to 5.19.

Take `COC(=O)C[C@H]1[C@]2(C)C3=C(C)[C@H](c4ccoc4)C[C@H]3O[C@@H]2[C@@H]2OC[C@]3(C)[C@H](OC(C)=O)C[C@H](OC(=O)/C=C/c4ccccc4)[C@@]1(C)[C@@H]23` [OHCHININ ACETATE]: the IC50 was more than 20 µM in test [5]; more than 20 µM in test [6]; 9.9 µM in test [7]; more than 20 µM in test [8]; more than 20 µM in test [9].

Consider `COC(=O)C[C@H]1[C@]2(C)C3=C(C)[C@H](c4ccoc4)C[C@H]3O[C@@H]2[C@@H]2OC[C@]3(C)C=CC(=O)[C@@]1(C)[C@@H]23`, for which the Activity worked out at 28.1% in test [1]; 3.4% in test [13]; 18.7% in test [14]; 3.5% in test [16]; 11.8% in [17]; 10.9% in [19]. For the same compound, the result in test [2], in test [3], in test [4], in test [11], in test [20] and in test [21] was Active. Further, the IC50 in [5] was 2.4 µM; in test [6] it was 9.3 µM; in test [7], 2.7 µM; in test [8] it was 1.7 µM; in test [9], 14.2 µM; in test [10], 2.7 µM. The viability at 30 µM in [12] is 49.8%; in test [15] it was 73.7%. Moreover, in test [18], the “Ratio IC50” value came to 1.

`CC(=O)O[C@@H]1C[C@H]2C(C)(C)C(=O)C=C[C@]2(C)[C@H]2CC[C@@]3(C)C(c4ccoc4)=C(O)C(=O)[C@H]3[C@@]21C`: the IC50 in test [5], in test [6], in [7], in [8] and in [9] was more than 20 µM throughout.

On to `CC(=O)O[C@@H]1C[C@H]2C(C)(C)C(=O)C=C[C@]2(C)[C@H]2CC[C@]3(C)C(=CC(=O)O[C@]3(O)c3ccoc3)[C@@]21C` [NIMOLICINOL], for which the IC50 in test [5], in [6], in test [7], in [8] and in test [9] was more than 20 µM in each case.

On to `CC1(C)C(=O)C=C[C@]2(C)[C@H]3CC[C@]4(C)C(=CC(=O)[C@H]4c4ccoc4)[C@]3(C)[C@H](O)C[C@@H]12` [NIMBOCINOL], for which the IC50 in [5], in test [6], in [7], in test [8] and in [9] was more than 20 µM in each case.

Regarding `CC(=O)O[C@@H]1C[C@H]2C(C)(C)C(=O)C=C[C@]2(C)[C@H]2CC[C@]3(C)C(=CC(=O)[C@H]3C3=CCOC3=O)[C@@]21C` [AZADIRADIONOLIDE], the IC50 in test [5] was more than 20 µM; in test [6], more than 20 µM; in [7] it was more than 20 µM; in test [8] it was 11.5 µM; in test [9], more than 20 µM.

As to `CC(=O)O[C@@H]1C[C@H]2C(C)(C)C(=O)C=C[C@]2(C)[C@H]2CC[C@@]3(C)CC(=O)C=C3[C@@]21C` [DESFURANOAZADIRADIONE], the IC50 in [5] was more than 20 µM; in test [6], more than 20 µM; in [7] it was 19.8 µM; in test [8], more than 20 µM; in [9], more than 20 µM.

In the case of `CC(=O)O[C@@H]1C[C@H]2C(C)(C)C(=O)C=C[C@]2(C)[C@H]2CC[C@]3(C)C(=CC(=O)[C@]3(O)c3ccoc3)[C@@]21C`, the IC50 in [5] is more than 20 µM; in [6], more than 20 µM; in test [7], more than 20 µM; in [8] it was more than 20 µM; in test [9] it was 19.1 µM.

Turning to `CCC(C)C(=O)O[C@H]1C[C@@H](OC(C)=O)[C@@]2(C)CO[C@H]3[C@H]4O[C@@H]5C[C@@H](c6ccoc6)C(C)=C5[C@@]4(C)[C@H](CC(=O)OC)[C@]1(C)[C@@H]32` (some centres not stated), the IC50 is more than 20 µM in [5]; more than 20 µM in [6]; 17.1 µM in test [7]; more than 20 µM in [8]; more than 20 µM in test [9].

Turning to `O=c1[nH]cc(F)c(=O)[nH]1` [FLUOROURACIL], the IC50 in test [5] was more than 20 µM; in test [6] it was more than 20 µM; in test [7] it was 9.1 µM; in [8], more than 20 µM; in test [9] it was more than 20 µM.

Take `CC(=O)O[C@@H]1C[C@H]2C(C)(C)C(=O)C=C[C@]2(C)[C@H]2CC[C@@]3(C)[C@H](c4ccoc4)C(=O)[C@H]4O[C@]43[C@@]21C` [EPOXYAZADIRADIONE]: the IC50 in test [5] is more than 20 µM; in [6], more than 20 µM; in [7], 9.3 µM; in test [8] it was 12.3 µM; in test [9], more than 20 µM.

Regarding `CC=C(C)C(=O)O[C@@H]1[C@@H]2OC[C@]3(C)[C@H](OC(C)=O)C[C@H](O)[C@](C)([C@H]4CC[C@@](C)([C@@H](C)[C@H]5COC(=O)C5)C[C@]14C)[C@@H]23`, the IC50 in [5], in [6], in [7], in test [8] and in test [9] was more than 20 µM throughout.

Take `CCC(C)C(=O)O[C@H]1C[C@@H](OC(C)=O)[C@@]2(C(=O)OC)CO[C@H]3[C@@H](O)[C@@](C)([C@]45O[C@@]4(C)C4CC5O[C@@H]5C[C@H](OC)C[C@]45O)[C@@H]4[C@@H](C(=O)OC)OC[C@@]14[C@@H]32` (some centres not stated) [VEPAOL]: the IC50 in [5], in test [6], in test [7], in test [8] and in [9] was more than 20 µM each time.

In the case of `C/C=C(/C)C(=O)O[C@H]1C[C@@H](OC(C)=O)[C@@]2(C)CO[C@H]3[C@H]4O[C@@H]5C[C@@H](c6ccoc6)C(C)=C5[C@@]4(C)[C@H](CC(=O)OC)[C@]1(C)[C@@H]32` [SALANNIN], the concentration for half-maximal inhibition (IC50) in test [5], in test [6], in test [7], in test [8] and in test [9] was more than 20 µM throughout.

In the case of `CC(=O)O[C@@H]1C[C@H]2C(C)(C)C(=O)C=C[C@]2(C)[C@H]2CC[C@]3(C)C(=CC(=O)[C@@]3(O)c3ccoc3)[C@@]21C` [17-HYDROXYAZADIRADIONE], the IC50 in [5] was more than 20 µM; in test [6], more than 20 µM; in [7] it was 12.4 µM; in test [8], more than 20 µM; in test [9] it was more than 20 µM.
